Assay outcomes from PubChem BioAssay.
NR1D1 modulator = Rev-erb alpha (human) modulation; Rev-erbα–FITC-DNA binding, fluorescence polarization, 90 min; 370,000 tested, 0.79% active; P20393; activity, % at 10 µM; AID 1259318;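 active = activity above about 14%, limit read from the data; passing the limit was not always enough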
Target sequence (P20393 whole entry, looked up): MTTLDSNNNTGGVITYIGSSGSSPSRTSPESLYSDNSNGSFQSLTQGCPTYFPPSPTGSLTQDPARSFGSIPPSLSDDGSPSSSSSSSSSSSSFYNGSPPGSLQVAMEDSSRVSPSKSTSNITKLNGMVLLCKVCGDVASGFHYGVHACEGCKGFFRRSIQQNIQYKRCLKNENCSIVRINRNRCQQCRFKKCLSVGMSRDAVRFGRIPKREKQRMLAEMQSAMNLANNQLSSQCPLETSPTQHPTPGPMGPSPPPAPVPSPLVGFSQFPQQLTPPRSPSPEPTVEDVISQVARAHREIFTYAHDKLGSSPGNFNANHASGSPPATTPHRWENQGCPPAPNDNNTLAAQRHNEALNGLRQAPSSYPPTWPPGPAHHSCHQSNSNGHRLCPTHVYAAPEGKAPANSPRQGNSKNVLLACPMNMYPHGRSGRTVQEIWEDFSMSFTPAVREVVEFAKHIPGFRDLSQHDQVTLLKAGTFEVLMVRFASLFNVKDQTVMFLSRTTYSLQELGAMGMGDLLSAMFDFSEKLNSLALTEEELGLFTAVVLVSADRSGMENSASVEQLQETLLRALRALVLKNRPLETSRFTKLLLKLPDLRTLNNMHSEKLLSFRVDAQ
TPT1 inh = C. albicans TPT1 enzyme inhibition; 300,000 tested, 0.81% active; recombinant caTPT1, FP RNA substrate dephosphorylation; AID 1962; inhibition, % at 5 µM;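 active = inhibition above the mean of all tested compounds plus 3 SD, set per screening campaign, cut at about 24% in these data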
CSN inh = CSN deneddylation inhibition | Purified CSN, SCF-Nedd8-OG deneddylation, fluorescence polarization | Q92905 | AID 651999 | inhibition, % at 12.5 µM | 360,000 tested, 0.38% active;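 active = pattern-corrected inhibition above about 35%, with an unprinted fluorescence ratio check between 0.5 and 1.5, limit read from the data, passing the limit was not always enough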
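Assay system: HEK293T-derived human Csn5 enzyme; quantity: 0.24 nM enzyme; medium: Tris/NaCl/DTT buffer, pH 7.5; also added: substrate SCFSkp2-Nedd8OG, 10 nM; doses: 12.5 µM compound; schedule: 90 min reaction at room temperature; signal: FP; read-out: % inhibition of substrate cleavage by Csn5; benchmarks: substrate-only high control, full reaction low control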
HNF4A DNA FP = change in binding of human HNF4 alpha to DNA | 360,000 tested, 0.3% active | activity change, % at 10 µM | HNF4a-FITC DNA binding, fluorescence polarization, 1 h | AID 1224865 | P41235; in the data active = activity change above about 30%, passing the limit was not always enough
NR1D1 mod conf = Rev-erb alpha (human) modulation, hit confirmation; AID 1259319; shares compounds with NR1D1 modulator; Rev-erb alpha FITC-DNA binding, fluorescence polarization, 90 min; 3,000 tested, 61% active; activation, % at 25 µM;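 active = activation at or above a set limit, or at least 3 SD above the negative control mean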
RORg counter = affects RORgamma DNA binding in a Rev-erb alpha counter-screen. shares compounds with NR1D1 modulator. 910 tested, 8% active. purified RORgamma protein-FITC-DNA binding, fluorescence polarization. IC50, µM;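 active = Compounds whose fitted half-maximal concentration for disrupting protein-DNA binding is below 10 micromolar; the record names Rev-erb in its text, so the target is in doubt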
A number is an active result; - = inactive; . = not tested or not shown; ! = a repeat was not active. This is a sample that favours compounds with a hit; in the whole collection about 1.7% have one here.

SMILES	NR1D1 modulator	TPT1 inh	CSN inh	HNF4A DNA FP	NR1D1 mod conf	others
O=C(N/C=C/c1ccco1)NCc1ccccc1	-	-	-	-	.
CCc1nnc(NC(=O)c2oc3ccc(Br)cc3c2C)s1	41.5	.	-	-	40.5	RORg counter=-
COc1ccc2cc(C#N)c(SCC(=O)Nc3nonc3C)nc2c1	66.6	-	-	-	27.1
CCOC(=O)CSc1nc2cc(OC)ccc2cc1C#N	29.5	-	-	-	30.5
Cc1cc(/C=C2\C(=N)N3C(SCc4ccccc4)=NSC3=NC2=O)c(C)n1Cc1ccccc1	73.5	-	-	-	41.3
O=c1oc2ccccc2cc1-c1cn2ccccc2n1	-	-	-	-	.
COc1ccc(-c2sc(Nc3ccccc3)n[n+]2-c2ccc(F)cc2)cc1Br	-	-	-	-	.
O=C(O)c1cccc2c1C(=O)c1ccccc1-2	-	-	-	-	.
Cc1cc(C)c(-n2c(SCCS(=O)(=O)c3ccc(F)cc3)n[nH]c2=O)c(C)c1	-	-	-	-	.
Cc1ccc(C2=N/C(=C\c3coc4ccccc4c3=O)C(=O)O2)cc1	-	.	.	.	.
CCOC(=O)c1sc2nc(C)nc(NCCc3ccc(S(N)(=O)=O)cc3)c2c1C	40	-	-	-	-
O=C1OC(c2ccc(F)cc2)=C/C1=C\c1ccc(O)cc1	-	-	-	-	.
CCCC1(c2ccccc2)NC(=O)N(CC(=O)Nc2sc(-c3ccccc3)cc2C(=O)OCC)C1=O (centres undefined)	56.3	-	-	-	50.3	RORg counter=-
CCc1cc2c(=O)[nH]c(Cc3ccccc3)nc2s1	-	-	-	-	.
Cc1ccc2nc(-c3ccc(F)cc3)c(Cc3ccccc3C(F)(F)F)n2c1	17	.	-	-	-
Cc1nn(-c2ccc(F)cc2)c2c1cc(C#N)c1nc3ccccc3n12	60.4	-	-	-	39.1
c1cc(-c2nnc3n2N=C(c2ccc4c(c2)OCO4)CS3)ccn1	-	.	.	.	.
COc1ccc(C(=O)c2c(-c3ccc(OC)cc3)oc3ccc(-c4ccc(OC)nc4)cc23)cc1	17	-	-	-	-
CC(C)CN=Cc1c(O)c([N+](=O)[O-])cc2oc3c(c12)CCCC3	-	-	-	-	.
COC(=O)[C@H](Cc1ccccc1)N1CC(N2CCCC2)CS1(=O)=O (some centres undefined)	-	.	.	.	.
COc1cc(C=C2C(=O)c3ccccc3C2=O)cc(OC)c1OC	-	-	-	-	.
COc1ccc(-c2nnc3ccc(SCC(=O)Nc4nc5ccc(C)cc5s4)nn23)cc1OC	25.1	-	-	-	25.9
N#Cc1nc(-c2ccc(OCc3ccc(Cl)cc3)cc2)oc1N1CCOCC1	38	-	-	-	-
COc1ccc(-n2nc3ccc(NS(C)(=O)=O)cc3n2)cc1Cl	23	-	-	-	18
CC(=O)Nc1ccc(S(=O)(=O)Nc2nc3ccccc3nc2Nc2ccc(S(N)(=O)=O)cc2)cc1	-	-	-	-	.
SMILES	NR1D1 modulator	TPT1 inh	CSN inh	HNF4A DNA FP	NR1D1 mod conf	others
O=C(CSc1nc2ccccc2s1)CSc1nc2ccccc2s1	-	-	-	-	.
Cc1cc2c(nc1C)CCCN2S(=O)(=O)c1ccc(C(F)(F)F)cc1	-	.	.	.	.
CC(=O)c1ccc(N2CCN(S(=O)(=O)c3ccc4ccccc4c3)CC2)cc1	-	.	-	-	.
COC(=O)c1cccc(Cn2ccc3ccc(-c4ccc5ccn(Cc6cccc(C(=O)OC)c6)c5c4)cc32)c1	51	.	.	.	-
Cc1ccc(-c2cc(C(=O)NN=Cc3c(O)ccc4ccccc34)[nH]n2)cc1C	22.2	.	.	.	15.8
O=C(O)c1ccc(-c2sc(Nc3ccccc3)n[n+]2-c2ccc(F)cc2)cc1	.	-	-	-	.
CC(=NN1CCN(c2ccccn2)CC1)c1ccccc1O	-	.	.	.	.
CCOC(=O)c1cc(-c2ccccc2)sc1NC(=O)CN1C(=O)c2ccccc2C1=O	33.2	-	-	-	-
O=C(NCc1cccs1)C1C2C=CC3(CN(Cc4ccccc4)C(=O)C13)O2 (centres undefined)	-	.	.	.	.
COc1cc(C=Cc2nnc3c4ccccc4cnn23)cc(OC)c1OC	50	.	-	-	36	RORg counter=-
COc1ccc(OC)c(C2NC(=O)c3sc(=S)n(-c4ccccc4)c3N2)c1 (centres undefined)	38.9	-	-	-	-
CNC[C@@H](O)c1ccc(O)c(O)c1	-	.	.	.	.
CCCC[C@H]1C2CC(OC(=O)NCc3ccc(Cl)cc3)C(C2)[C@H]2CCCCN21 (some centres undefined)	-	.	.	.	.
COc1ccccc1N/C(N)=N/c1nc(CSc2ccc(C)cc2)cc(=O)[nH]1	31.4	-	-	-	34.5	RORg counter=-
CC(/C=C1\SC(=S)N(NC(=O)c2ccccc2C)C1=O)=C\c1ccccc1	-	-	-	-	.
CCOC(=O)c1oc2ccccc2c1NC(=O)COc1cccc(OC)c1	23	-	-	-	-
CCn1cc(C2N3CC4(C)CN2CC(C)(C3)C4=O)c2ccccc21 (centres undefined)	50	-	-	-	56	RORg counter=-
CCc1ccc2nc3sc(C(=O)N4CCc5ccccc54)c(N)c3cc2c1	.	-	.	.	.
COc1cc2c(c(OC3OC(CO)C(O)C(O)C3O)c1)C(=O)CC(c1ccc(O)cc1)O2 (centres undefined)	-	.	.	.	.
O=C(O)c1ccccc1C(c1ccccc1)c1ccccc1O (centres undefined)	54.4	.	-	-	44.8	RORg counter=-
O=C(Nc1cnc2sccn2c1=O)c1ccc(Cl)cc1Cl	-	-	-	-	.
c1csc(-c2nc(-c3ccc(-c4ccon4)s3)no2)c1	21	-	-	-	-
CCOC(=O)c1ccc(CNC(=O)CSc2nc(NC(=O)c3ccccc3)c3c(C)c(C)oc3n2)cc1	27.2	-	-	-	36.6	RORg counter=-
COc1cccc2c1C(=O)c1c(O)c3c(c(O)c1C2=O)C[C@@](O)(C(C)=O)C[C@@H]3O[C@H]1C[C@H](N)[C@H](O)[C@H](C)O1	28!	.	-	-	-
CCOC(=O)CC(=O)CSc1nc(-c2ccc3c(c2)OCO3)cc(C(F)(F)F)c1C#N	110	-	-	-	84	RORg counter=-
SMILES	NR1D1 modulator	TPT1 inh	CSN inh	HNF4A DNA FP	NR1D1 mod conf	others
COc1ccc(/C=N\NC(=O)Cc2cccs2)c(OC)c1OC	-	.	.	.	.
CCCCOc1ccc(C(=O)n2ccc3ccc(-c4ccc5ccn(Cc6ccccc6)c5c4)cc32)cc1	40	.	.	.	45	RORg counter=-
Cc1ccc2sc(NC(=O)CSc3nc(C)cc(C)c3C#N)nc2c1	29	-	-	-	-
O=C(Nc1cccc(C(F)(F)F)c1)c1cc(Br)cc2c1OCC2	28	-	-	-	31	RORg counter=4.5
N[C@@H]1[C@@H](O)[C@H](O)[C@@H](CO)O[C@H]1O	-	.	.	.	.
O=C(Cc1sc(-c2ccccc2)nc1-c1ccccc1)Nc1ccc(Cl)cc1	25	-	-	-	33	RORg counter=-
CC(S)C(=O)NCC(=O)O (centres undefined)	-	.	.	.	.
Cc1cc(C)c2c(n1)sc1c(-c3ccccc3)c(C#N)c(N)nc12	23.1	-	-	-	-
